Test results: ChEMBL document CHEMBL1124180, “Asymmetric synthesis and properties of the enantiomers of the antibacterial agent 7-(3-aminopyrrolidin-1-yl)-1-(2,4-difluorophenyl)-1,4-dihydro-6- fluoro-4-oxo-1,8-naphthyridine-3-carboxylic acid hydrochloride” (J Med Chem, 1988)

Experiments:
[1] = Solubility in aqueous media 0.1 N chloride, pH 6.5; assay type: physicochemical; details: read-out: S
Burkholderia cepacia = assay: In vitro activity against Pseudomonas cepacia (296I); assay type: functional
Summary of the method: (§1)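 MIC determined by agar dilution on brain-heart infusion agar under aerobic conditions.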

Enterococcus faecium = assay: In vitro activity against Enterococcus faecium (ATCC 8043).; assay type: functional; summary of the method: as §1
Escherichia coli [2] = assay: In vitro activity against Escherichia coli Juhl; assay type: functional
Summary of the method: (§2)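 MIC for aerobic bacteria, measured on brain-heart infusion agar.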

Streptococcus pyogenes [3] = assay: In vitro activity against Streptococcus pyogenes (2548 INDUC).; assay type: functional; summary of the method: as §1
[4] = Solubility in aqueous media urine, pH 7.0; assay type: physicochemical; details: read-out: S
Mus musculus [5] = assay: In vivo activity against Escherichia coli Juhl(100X LD50), when administered po( each compound tested at 3 doses with 10 animals); assay type: functional
Summary of the method: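 Mice were challenged intraperitoneally with the organism. The compound was given orally as a total dose split into equal portions at 1 and 5 h post-infection. Three doses were used, with 10 animals per dose.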

Streptococcus agalactiae = assay: In vitro activity against Streptococcus agalactiae (CMX 508).; assay type: functional; summary of the method: as §1
Providencia stuartii = assay: In vitro activity against Providencia stuartii (CMX 640); assay type: functional; summary of the method: as §1
Pseudomonas aeruginosa [6] = assay: In vitro activity against Pseudomonas aeruginosa (K799/WT).; assay type: functional; summary of the method: as §1
Micrococcus luteus [7] = assay: In vitro activity against Micrococcus luteus (ATCC 4698); assay type: functional; summary of the method: as §1
Streptococcus equinus = assay: In vitro activity against Streptococcus bovis (A5169).; assay type: functional; summary of the method: as §1
Mus musculus [8] = assay: In vivo activity against Pseudomonas aeruginosa A5007 (100X LD50), administered sc( each compound tested at 3 doses with 10 animals); assay type: functional
Summary of the method: (§3)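 Mice were challenged intraperitoneally with the organism. The compound was given subcutaneously as a total dose split into equal portions at 1 and 5 h post-infection. Three doses were used, with 10 animals per dose.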

Escherichia coli [9] = assay: In vitro activity against Escherichia coli (DC-2); assay type: functional; summary of the method: as §2
Staphylococcus aureus [10] = assay: In vitro activity against Staphylococcus aureus(ATCC 6538P); assay type: functional; summary of the method: as §1
Klebsiella aerogenes = assay: In vitro activity againsT Enterobacter aerogenes (ATCC 13048).; assay type: functional; summary of the method: as §1
[11] = Solubility in aqueous media urine, pH 6.3; assay type: physicochemical; details: read-out: S
[12] = Solubility in aqueous media urine, pH 5.1; assay type: physicochemical; details: read-out: S
[13] = Solubility in aqueous media Ringer's buffer,pH7.4; assay type: physicochemical; details: pH 7.4
Staphylococcus aureus [14] = assay: In vitro activity against Staphylococcus aureus(CMX 503A); assay type: functional; summary of the method: as §1
Streptococcus pyogenes [15] = assay: In vitro activity against Streptococcus pyogenes(930 CONST).; assay type: functional; summary of the method: as §1
Staphylococcus aureus [16] = assay: In vitro activity against Staphylococcus aureus(CMX 553); assay type: functional; summary of the method: as §1
Micrococcus luteus [17] = assay: In vitro activity against Micrococcus luteus (ATCC 9341); assay type: functional; summary of the method: as §1
Mus musculus [18] = assay: In vivo activity against Escherichia coli Juhl(100X LD50), when administered sc( each compound tested at 3 doses with 10 animals); assay type: functional; summary of the method: as §3
Escherichia coli [19] = assay: In vitro activity against Escherichia coli (KNK437); assay type: functional; summary of the method: as §2
Acinetobacter sp. = assay: In vitro activity against Acinetobacter sp.(CMX 669).; assay type: functional; summary of the method: as §1
[20] = Solubility in aqueous media 0.15 N sulfate, pH 5.4; assay type: physicochemical; details: read-out: S
Escherichia coli [21] = assay: In vitro activity against Escherichia coli (H560); assay type: functional; summary of the method: as §2
Staphylococcus aureus [22] = assay: In vitro activity against Staphylococcus aureus (A5177); assay type: functional; summary of the method: as §1
Pseudomonas aeruginosa [23] = assay: In vitro activity against Pseudomonas aeruginosa (A5007).; assay type: functional; summary of the method: as §1
[24] = Solubility in aqueous media 0.15Nacetate, pH 6.1; assay type: physicochemical; details: 0.15 N acetate, read-out: S
Escherichia coli [25] = assay: In vitro activity against Escherichia coli (SS).; assay type: functional; summary of the method: as §2
Pseudomonas aeruginosa [26] = assay: In vitro activity against Pseudomonas aeruginosa (BMH10); assay type: functional; summary of the method: as §1
Staphylococcus aureus [27] = assay: In vitro activity against Staphylococcus aureus(45 RAR2); assay type: functional; summary of the method: as §1
Staphylococcus aureus [28] = assay: In vitro activity against Staphylococcus aureus(CMX 686B); assay type: functional; summary of the method: as §1
Mus musculus [29] = assay: In vivo activity against Pseudomonas aeruginosa A5007 (100X LD50), administered sc ( each compound tested at 3 doses with 10 animals); assay type: functional; summary of the method: as §3
Streptococcus pyogenes [30] = assay: In vitro activity against Streptococcus pyogenes (EES61); assay type: functional; summary of the method: as §1
[31] = Solubility in aqueous media urine, pH 5.7; assay type: physicochemical; details: read-out: S
Klebsiella pneumoniae = assay: In vitro activity against Klebsiella pneumoniae (ATCC 8045).; assay type: functional; summary of the method: as §1
Staphylococcus aureus [32] = assay: In vitro activity against Staphylococcus aureus(45); assay type: functional; summary of the method: as §1
[33] = Solubility in aqueous media 0.15 N phosphate, pH 5.6; assay type: physicochemical; details: read-out: S
[34] = system: Staphylococcus epidermidis; assay: In vitro activity against Staphylococcus epidermidis (3519); assay type: functional; summary of the method: as §1

For `Cl.NC1CCN(c2nc3c(cc2F)c(=O)c(C(=O)O)cn3-c2ccc(F)cc2F)C1` (configuration not stated), the solubility [1] was 1.2 µg/mL, the MIC (Burkholderia cepacia) was 6.2 µg/mL and the MIC (Enterococcus faecium) was 0.2 µg/mL. The MIC (Escherichia coli [2]) was 0.02 µg/mL, the MIC (Streptococcus pyogenes [3]) was 0.2 µg/mL and the solubility [4] was 12.2 µg/mL. It also gave an ED50 (Mus musculus [5]) of 1.2 mg/kg, an MIC (Streptococcus agalactiae) of 0.39 µg/mL and an MIC (Providencia stuartii) of 1.56 µg/mL. It also gave an MIC (Pseudomonas aeruginosa [6]) of 0.1 µg/mL, an MIC (Micrococcus luteus [7]) of 0.78 µg/mL and an MIC (Streptococcus equinus) of 0.2 µg/mL. It also gave an ED50 (Mus musculus [8]) of over 25 mg/kg, an MIC (Escherichia coli [9]) of 0.2 µg/mL and an MIC (Staphylococcus aureus [10]) of 0.02 µg/mL. For the same compound, the MIC (Klebsiella aerogenes) was 0.1 µg/mL, the solubility [11] was 12.7 µg/mL and the solubility [12] was 23.5 µg/mL. It also gave a solubility [13] of 8 µg/mL, an MIC (Staphylococcus aureus [14]) of 0.05 µg/mL and an MIC (Streptococcus pyogenes [15]) of 0.2 µg/mL. For the same compound, the MIC (Staphylococcus aureus [16]) was 0.05 µg/mL, the MIC (Micrococcus luteus [17]) was 1.56 µg/mL and the ED50 (Mus musculus [18]) was 0.2 mg/kg. The MIC (Escherichia coli [19]) was 0.02 µg/mL, the MIC (Acinetobacter sp.) was 0.05 µg/mL and the solubility [20] was 6.5 µg/mL. It also gave an MIC (Escherichia coli [21]) of 0.02 µg/mL, an MIC (Staphylococcus aureus [22]) of 0.05 µg/mL and an MIC (Pseudomonas aeruginosa [23]) of 0.2 µg/mL. The solubility [24] was 1.7 µg/mL, the MIC (Escherichia coli [25]) was 0.01 µg/mL and the MIC (Pseudomonas aeruginosa [26]) was 0.1 µg/mL. For the same compound, the MIC (Staphylococcus aureus [27]) was 0.1 µg/mL, the MIC (Staphylococcus aureus [28]) was 0.05 µg/mL and the ED50 (Mus musculus [29]) was 0.4 mg/kg. It also gave an MIC (Streptococcus pyogenes [30]) of 0.2 µg/mL, a solubility [31] of 16.3 µg/mL and an MIC (Klebsiella pneumoniae) of 0.02 µg/mL. It also gave an MIC (Staphylococcus aureus [32]) of 0.1 µg/mL, a solubility [33] of 1.8 µg/mL and an MIC [34] of 0.05 µg/mL.
